This passage reports Kd results from PMC2788151 (Journal of immunology (Baltimore, Md. : 1950), 2009).

Non-standard residues stand in square brackets, D forms with d. Residues, ends and D or L forms follow the SMILES beside them. No end group written: not given here. *: point of attachment. Biotin = O=C1N[C@H]2[C@H](CS[C@H]2CCCCC(=O)*)N1; pY = N[C@@H](Cc1ccc(OP(=O)(O)O)cc1)C(=O)O A value given as a limit tells only on which side of the number the result lay.

In assay [1] the target is T1, Recombinant human Dok1 PTB domain (amino acids 140–268) (Homo sapiens, UniProt Q99704).
T1 sequence (Q99704 140-268): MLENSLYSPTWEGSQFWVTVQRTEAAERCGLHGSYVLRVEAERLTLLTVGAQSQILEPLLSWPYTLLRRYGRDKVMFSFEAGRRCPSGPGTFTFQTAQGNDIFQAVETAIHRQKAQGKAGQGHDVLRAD
Format: binding. In short, it runs like this: (§1)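 On a BIAcore 3000, ~4000 RU streptavidin was amine-coupled to CM5 chips at 25°C, then 50–150 RU biotinylated human phosphotyrosine peptides (CD200R tail, singly or doubly phosphorylated) were captured. Increasing concentrations of monomeric recombinant soluble PTB domain were passed over at 37°C to reach equilibrium binding. Signal from non-phosphorylated-peptide or streptavidin-only flow cells was subtracted, and the data were fitted to hyperbolas.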

Assay [2] addresses CD200R pY1,2 peptide (human). Description: SPR. A general note: SPR reads the build-up and loss of mass on a sensor chip optically.
The target of assay [3] is CD200R pY1,3 peptide (human). As to the kind of experiment: SPR.
Sequence of CD200R pY1,3 peptide (human) (Q8TD46 309-329): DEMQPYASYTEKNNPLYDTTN
Assay [4] has as its target CD200R pY3 peptide (human). As to the kind of experiment: SPR.
For assay [5], the target named is CD200R pY1 peptide (human). As to the kind of experiment: SPR.
For assay [6], the target named is T2, Recombinant human Dok2 PTB domain (amino acids 133–259) (Homo sapiens, UniProt O60496).
T2 sequence (O60496 133-259): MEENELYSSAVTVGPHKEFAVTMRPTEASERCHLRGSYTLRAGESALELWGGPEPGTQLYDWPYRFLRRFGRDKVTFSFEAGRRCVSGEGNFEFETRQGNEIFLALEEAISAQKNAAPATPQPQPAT
Format: binding. The procedure, abridged:
as §1

Assay [7] deals with T3, Recombinant human Dok2 PTB domain (amino acids 133-259) (human, UniProt O60496 133-259).
T3 sequence (looked up): T2 sequence (O60496 133-259)
As to the kind of experiment: SPR.

Assay [8] has as its target T4, Recombinant human Dok1 PTB domain (amino acids 140-268) (human, UniProt Q99704 140-268).
T4 sequence (looked up): T1 sequence (Q99704 140-268)
As to the kind of experiment: SPR.

What is called Kd is the free concentration of one partner at which half of the binding sites on the other are occupied at equilibrium, for simple one-to-one binding. Consider `CC[C@H](C)[C@H](NC(=O)[C@H](CCC(=O)O)NC(=O)[C@@H](NC(=O)CCCC[C@@H]1SC[C@@H]2NC(=O)N[C@@H]21)[C@@H](C)O)C(=O)N[C@H](C(=O)N[C@@H](CC(N)=O)C(=O)N1CCC[C@H]1C(=O)N[C@@H](CC(N)=O)C(=O)N[C@@H](Cc1ccc(OP(=O)(O)O)cc1)C(=O)N[C@@H](CCSC)C(=O)NCC(=O)N[C@H](C(=O)NCC(=O)N1CCC[C@H]1C(=O)O)C(C)C)[C@@H](C)CC` [SHIP pY917] (Biotin-TEIINPN[pY]MGVGP-OH), for which, in assay [1], the Kd stood at 13 µM.

On to `CSCC[C@H](NC(=O)[C@H](CCC(=O)O)NC(=O)CCCC[C@@H]1SC[C@@H]2NC(=O)N[C@@H]21)C(=O)N[C@@H](Cc1ccccc1)C(=O)N[C@@H](CCC(=O)O)C(=O)N[C@@H](CC(N)=O)C(=O)N1CCC[C@H]1C(=O)N[C@@H](CC(C)C)C(=O)N[C@@H](Cc1ccc(OP(=O)(O)O)cc1)C(=O)NCC(=O)N[C@@H](CO)C(=O)N[C@@H](CC(C)C)C(=O)N[C@@H](CO)C(=O)N[C@@H](CO)C(=O)O` [SHIP pY1022] (Biotin-EMFENPL[pY]GSLSS-OH), for which the Kd in assay [1] was found to be 13 µM.

As for “Recombinant human Dok1 PTB domain (amino acids 140-268) (from UniProt Q99704 140-268) (domain or fragment)”, the Kd in assay [2] is 8.4 µM; in assay [3] it was 6.2 µM; in assay [4] it was 7.3 µM; in assay [5] it was 14 µM.

As for `CSCC[C@H](NC(=O)[C@H](CCC(=O)O)NC(=O)[C@H](CC(=O)O)NC(=O)CCCC[C@@H]1SC[C@@H]2NC(=O)N[C@@H]21)C(=O)N[C@@H](CCC(N)=O)C(=O)N1CCC[C@H]1C(=O)N[C@@H](Cc1ccc(OP(=O)(O)O)cc1)C(=O)N[C@@H](C)C(=O)N[C@@H](CO)C(=O)N[C@@H](Cc1ccc(O)cc1)C(=O)N[C@H](C(=O)N[C@@H](CCC(=O)O)C(=O)N[C@@H](CCCCN)C(=O)N[C@@H](CC(N)=O)C(=O)N[C@@H](CC(N)=O)C(=O)N1CCC[C@H]1C(=O)N[C@@H](CC(C)C)C(=O)N[C@@H](Cc1ccc(OP(=O)(O)O)cc1)C(=O)N[C@@H](CC(=O)O)C(=O)N[C@H](C(=O)N[C@H](C(=O)N[C@@H](CC(N)=O)C(=O)O)[C@@H](C)O)[C@@H](C)O)[C@@H](C)O` [CD200R pY1,3] (Biotin-DEMQP[pY]ASYTEKNNPL[pY]DTTN-OH), the Kd was determined as 0.6 µM in assay [6] and 6.2 µM in assay [1].

As to `CSCC[C@H](NC(=O)[C@H](CCC(=O)O)NC(=O)[C@H](CC(=O)O)NC(=O)CCCC[C@@H]1SC[C@@H]2NC(=O)N[C@@H]21)C(=O)N[C@@H](CCC(N)=O)C(=O)N1CCC[C@H]1C(=O)N[C@@H](Cc1ccc(O)cc1)C(=O)N[C@@H](C)C(=O)N[C@@H](CO)C(=O)N[C@@H](Cc1ccc(O)cc1)C(=O)N[C@H](C(=O)N[C@@H](CCC(=O)O)C(=O)N[C@@H](CCCCN)C(=O)N[C@@H](CC(N)=O)C(=O)N[C@@H](CC(N)=O)C(=O)N1CCC[C@H]1C(=O)N[C@@H](CC(C)C)C(=O)N[C@@H](Cc1ccc(OP(=O)(O)O)cc1)C(=O)N[C@@H](CC(=O)O)C(=O)N[C@H](C(=O)N[C@H](C(=O)N[C@@H](CC(N)=O)C(=O)O)[C@@H](C)O)[C@@H](C)O)[C@@H](C)O` [CD200R pY3] (Biotin-DEMQPYASYTEKNNPL[pY]DTTN-OH), the Kd in assay [6] is 1.4 µM; in assay [1], 7.3 µM.

For `CSCC[C@H](NC(=O)[C@H](CCC(=O)O)NC(=O)[C@H](CC(=O)O)NC(=O)CCCC[C@@H]1SC[C@@H]2NC(=O)N[C@@H]21)C(=O)N[C@@H](CCC(N)=O)C(=O)N1CCC[C@H]1C(=O)N[C@@H](Cc1ccc(OP(=O)(O)O)cc1)C(=O)N[C@@H](C)C(=O)N[C@@H](CO)C(=O)N[C@@H](Cc1ccc(O)cc1)C(=O)N[C@H](C(=O)N[C@@H](CCC(=O)O)C(=O)N[C@@H](CCCCN)C(=O)N[C@@H](CC(N)=O)C(=O)N[C@@H](CC(N)=O)C(=O)N1CCC[C@H]1C(=O)N[C@@H](CC(C)C)C(=O)N[C@@H](Cc1ccc(O)cc1)C(=O)N[C@@H](CC(=O)O)C(=O)N[C@H](C(=O)N[C@H](C(=O)N[C@@H](CC(N)=O)C(=O)O)[C@@H](C)O)[C@@H](C)O)[C@@H](C)O` [CD200R pY1] (Biotin-DEMQP[pY]ASYTEKNNPLYDTTN-OH), the Kd in assay [1] turned out to be 14 µM.

In the case of `CSCC[C@H](NC(=O)[C@H](CCC(=O)O)NC(=O)[C@H](CC(=O)O)NC(=O)CCCC[C@@H]1SC[C@@H]2NC(=O)N[C@@H]21)C(=O)N[C@@H](CCC(N)=O)C(=O)N1CCC[C@H]1C(=O)N[C@@H](Cc1ccc(OP(=O)(O)O)cc1)C(=O)N[C@@H](C)C(=O)N[C@@H](CO)C(=O)N[C@@H](Cc1ccc(OP(=O)(O)O)cc1)C(=O)N[C@H](C(=O)N[C@@H](CCC(=O)O)C(=O)N[C@@H](CCCCN)C(=O)N[C@@H](CC(N)=O)C(=O)N[C@@H](CC(N)=O)C(=O)N1CCC[C@H]1C(=O)N[C@@H](CC(C)C)C(=O)N[C@@H](Cc1ccc(O)cc1)C(=O)N[C@@H](CC(=O)O)C(=O)N[C@H](C(=O)N[C@H](C(=O)N[C@@H](CC(N)=O)C(=O)O)[C@@H](C)O)[C@@H](C)O)[C@@H](C)O` [CD200R pY1,2] (Biotin-DEMQP[pY]AS[pY]TEKNNPLYDTTN-OH), the Kd in assay [1] was 8.4 µM.

In the case of “Recombinant human Dok2 PTB domain (amino acids 133-259) (from UniProt O60496 133-259) (domain or fragment)”, the figures for the Kd in assay [3] and in assay [4] were 0.6 µM and 1.4 µM, respectively.

Take Biotin-TEIINPN[pY]MGVGP [SHIP pY917 peptide]: the Kd in assay [7] is over 30 µM.

As to Biotin-EMLENSL[pY]SPTW [Dok1 pY146 peptide], the dissociation constant Kd in assay [8] was 6.9 µM.

Biotin-CMEENEL[pY]SSAV [Dok2 pY139 peptide]: the Kd in assay [8] was determined as 3.3 µM.
